Source: ChEMBL document CHEMBL4689842, “EUbOPEN Chemogenomics Library wave 1” (2021)

Experiments:
U2OS = test: Incucyte cell viability with U2OS; format: toxicity, cell-based; conditions: human, 10 µM, compound concentration 10 uM; also: filed as whole numbers so only -1 and 0 and 1 occur
Fibroblast = test: Multiplex assay against human fibroblast; format: toxicity, cell-based
Outline: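 Values for tubulin, mitochondrial-mass and membrane-permeability phenotypes are per cents of cells with healthy nuclei. These cells were identified by CellPathfinder machine-learning gating of live cells that had been stained at seeding with Hoechst33342, BioTracker Green Microtubule Cytoskeleton Dye, MitoTracker Red and Annexin V Alexa Fluor 680 and imaged on a CQ1 microscope at 37°C and 5% CO2 after compound addition. The gating first set Hoechst high-intensity objects apart from normal cells, then split normal cells into healthy, pyknosed or fragmented nuclei, and pyknosed cells into mitotic or apoptotic.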

[1] = 12 h, 1 µM, compound concentration 1 uM, replicate 1
[2] = 12 h, 1 µM, compound concentration 1 uM, replicate 2
[3] = 12 h, 10 µM, compound concentration 10 uM, replicate 1
[4] = 12 h, 10 µM, compound concentration 10 uM, replicate 2
[5] = 24 h, 1 µM, compound concentration 1 uM, replicate 1
[6] = 24 h, 1 µM, compound concentration 1 uM, replicate 2

Cc1cc2c(cc1N1C(=O)c3cccc4c(CCCO)ccc(c34)C1=O)n(C)c(=O)n2C
Growth Rate (U2OS; 0 h, replicate number 1, timepoint 0 hours): 0
Growth Rate (U2OS; 6 h, replicate number 1, timepoint 6 hours): 0
Growth Rate (U2OS; 6 h, replicate number 2, timepoint 6 hours): 1
Growth Rate (U2OS; 12 h, replicate number 1, timepoint 12 hours): 0
Growth Rate (U2OS; 18 h, replicate number 1, timepoint 18 hours): 0
Growth Rate (U2OS; 18 h, replicate number 2, timepoint 18 hours): 1
Growth Rate (U2OS; 24 h, replicate number 1, timepoint 24 hours): 0
Population Apoptotic (%) (Fibroblast; [1]): 68%
Population Fragmented Nuclei (%) (Fibroblast; [1]): 19%
Population Healthy Nuclei (%) (Fibroblast; [1]): 49%
Population Hoechst High Intensity Objects (%) (Fibroblast; [1]): 17%
Population Membrane Permeable-Phenotype (%) (Fibroblast; [1]): 30%
Population Mitochondria Different-Phenotype (%) (Fibroblast; [1]): 8%
Population Mitotic Cells (%) (Fibroblast; [1]): 31%
Population Normal (%) (Fibroblast; [1]): 82%
Population Pyknosed Nuclei (%) (Fibroblast; [1]): 31%
Population Tubulin-Different-Phenotype (%) (Fibroblast; [1]): 41%
Total Cell Count (Fibroblast; [1]): 148
Population Apoptotic (%) (Fibroblast; [2]): 0%
Population Fragmented Nuclei (%) (Fibroblast; [2]): 6%
Population Healthy Nuclei (%) (Fibroblast; [2]): 90%
Population Hoechst High Intensity Objects (%) (Fibroblast; [2]): 8%
Population Membrane Permeable-Phenotype (%) (Fibroblast; [2]): 1%
Population Mitochondria Different-Phenotype (%) (Fibroblast; [2]): 22%
Population Mitotic Cells (%) (Fibroblast; [2]): 100%
Population Normal (%) (Fibroblast; [2]): 91%
Population Pyknosed Nuclei (%) (Fibroblast; [2]): 3%
Population Tubulin-Different-Phenotype (%) (Fibroblast; [2]): 24%
Total Cell Count (Fibroblast; [2]): 104
Population Apoptotic (%) (Fibroblast; [3]): 68%
Population Fragmented Nuclei (%) (Fibroblast; [3]): 21%
Population Healthy Nuclei (%) (Fibroblast; [3]): 46%
Population Hoechst High Intensity Objects (%) (Fibroblast; [3]): 12%
Population Membrane Permeable-Phenotype (%) (Fibroblast; [3]): 21%
Population Mitochondria Different-Phenotype (%) (Fibroblast; [3]): 7%
Population Mitotic Cells (%) (Fibroblast; [3]): 31%
Population Normal (%) (Fibroblast; [3]): 87%
Population Pyknosed Nuclei (%) (Fibroblast; [3]): 31%
Population Tubulin-Different-Phenotype (%) (Fibroblast; [3]): 72%
Total Cell Count (Fibroblast; [3]): 126
Population Apoptotic (%) (Fibroblast; [4]): 37%
Population Fragmented Nuclei (%) (Fibroblast; [4]): 20%
Population Healthy Nuclei (%) (Fibroblast; [4]): 63%
Population Hoechst High Intensity Objects (%) (Fibroblast; [4]): 9%
Population Membrane Permeable-Phenotype (%) (Fibroblast; [4]): 29%
Population Mitochondria Different-Phenotype (%) (Fibroblast; [4]): 77%
Population Mitotic Cells (%) (Fibroblast; [4]): 62%
Population Normal (%) (Fibroblast; [4]): 90%
Population Pyknosed Nuclei (%) (Fibroblast; [4]): 16%
Population Tubulin-Different-Phenotype (%) (Fibroblast; [4]): 96%
Total Cell Count (Fibroblast; [4]): 54
Population Apoptotic (%) (Fibroblast; [5]): 46%
Population Fragmented Nuclei (%) (Fibroblast; [5]): 20%
Population Healthy Nuclei (%) (Fibroblast; [5]): 55%
Population Hoechst High Intensity Objects (%) (Fibroblast; [5]): 19%
Population Membrane Permeable-Phenotype (%) (Fibroblast; [5]): 31%
Population Mitochondria Different-Phenotype (%) (Fibroblast; [5]): 5%
Population Mitotic Cells (%) (Fibroblast; [5]): 53%
Population Normal (%) (Fibroblast; [5]): 80%
Population Pyknosed Nuclei (%) (Fibroblast; [5]): 24%
Population Tubulin-Different-Phenotype (%) (Fibroblast; [5]): 41%
Total Cell Count (Fibroblast; [5]): 130
Population Apoptotic (%) (Fibroblast; [6]): 40%
Population Fragmented Nuclei (%) (Fibroblast; [6]): 7%
Population Healthy Nuclei (%) (Fibroblast; [6]): 87%
Population Hoechst High Intensity Objects (%) (Fibroblast; [6]): 3%
Population Membrane Permeable-Phenotype (%) (Fibroblast; [6]): 0%
Population Mitochondria Different-Phenotype (%) (Fibroblast; [6]): 27%
Population Mitotic Cells (%) (Fibroblast; [6]): 60%
Population Normal (%) (Fibroblast; [6]): 96%
